MBD2 inh: inhibitors of human MBD2 binding to methylated oligonucleotide. TR-FRET. inhibition, % at 4.4 µM. hit rate 0.31% among 370,000. AID 686964; in the data active = inhibition above about 13%
Target sequence (Q9UBB5 whole entry, looked up): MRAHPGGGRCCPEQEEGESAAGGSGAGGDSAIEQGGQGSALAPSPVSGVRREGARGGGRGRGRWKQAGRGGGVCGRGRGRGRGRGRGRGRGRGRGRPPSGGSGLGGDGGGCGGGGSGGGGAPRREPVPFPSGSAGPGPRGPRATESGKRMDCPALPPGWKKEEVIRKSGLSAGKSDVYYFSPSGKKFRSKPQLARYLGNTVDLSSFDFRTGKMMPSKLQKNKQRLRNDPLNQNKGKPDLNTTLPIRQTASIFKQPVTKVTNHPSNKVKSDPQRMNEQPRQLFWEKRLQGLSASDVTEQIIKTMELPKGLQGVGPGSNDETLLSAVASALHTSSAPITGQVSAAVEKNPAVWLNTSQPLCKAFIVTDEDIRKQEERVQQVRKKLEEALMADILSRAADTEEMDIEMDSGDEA
UHRF1 MBD2 ctr: human UHRF1 methylated DNA binding inhibitors; inhibition, % at 4.4 µM; AID 687016; hit rate 0.75% among 370,000; UHRF1 binding to methylated oligo, TR-FRET; in the data active = inhibition above about 21%;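 also: UHRF1 SRA domain binding a hemimethylated CpG hairpin DNA probe; 0% = median of test compound wells and 100% = reference inhibitor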
TDP2 inh: TDP2 (human) inhibition, absorbance primary screen. AID 720702. inhibition, % at 12.8 µM. O95551. hit rate 0.34% among 370,000. recombinant TDP2, T5PNP hydrolysis, p-nitrophenol absorbance 415 nm;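 active = inhibition above the mean of all tested compounds plus 3 SD, set per campaign, cut at about 25% in these data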;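 also: 0% = DMSO with enzyme and 100% = buffer with substrate but no TDP2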
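Assay system: Recombinant human TDP2 | Quantity: 120 nM TDP2 per well | Incubation: 2 h at 37 °C | Signal: Epi absorbance | Evaluation: Percent inhibition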
LEDGF integ inh: blocks HIV-1 LEDGF/p75-dependent DNA integration. AID 743269. inhibition, % at 3.7 µM. TR-FRET IN-LEDGF/p75 DNA integration, Eu/Cy5. hit rate 0.64% among 370,000;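 active = inhibition above the screen-wide mean plus 3 SD, cut at about 13% in these data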;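 also: signal is the Cy5 over europium emission ratio at 671 and 618 nm; 0% = plate median of compound wells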
Rin1-Abl PPI inh: blocks binding of human Rin1 to Abl. inhibition, % at 7.35 µM. P00519+Q13671. TR-FRET Rin1/Abl binding, biochemical. hit rate 0.4% among 360,000. AID 588664; in the data active = inhibition above about 5%, passing the limit was not always enough
Numbers without * were called inactive; . = not tested or not shown. An excerpt weighted towards active compounds, which were near 1.9% of everything screened.

SMILES	MBD2 inh	UHRF1 MBD2 ctr	TDP2 inh	LEDGF integ inh	Rin1-Abl PPI inh
COC(=O)c1ccc2nc(-c3cccc(Cl)c3)c(Cc3ccsc3)n2c1	9.1	22.4*	3.0	-1.5	3.8
CCn1cc(C(=O)N[C@H](C(=O)NC(C)(C)CO)C(C)C)c(=O)c2cc3c(cc21)OCO3	-3.9	-1.6	25.3*	0.2	0.9
COC(=O)c1c(C)[nH]c(C(=O)COC(=O)Cn2cc(C(F)(F)F)ccc2=O)c1C	-1.1	82.2*	15.0	-5.0	5.1
CCc1nnc(NC(=O)CSc2sc3c(O)cc(=O)[nH]c3c2C#N)s1	13.2*	35.3*	24.7*	12.5	-1.7
O=C1c2c(O)cc(O)cc2O[C@H](c2ccc(O)cc2)[C@H]1O	-6.8	1.0	-4.0	4.0	-4.4
CC(C)Oc1ccc2ccccc2c1CNC[C@H]1O[C@@H](n2cnc(C(N)=O)n2)[C@H](O)[C@@H]1O	5.6	43.9*	-0.2	2.9	1.8
CCc1ccc(C(=O)NC(=S)Nc2ccc(N3CCOCC3)cc2)cc1	-5.5	2.4	3.0	-2.6	-0.3
CN(C(=O)c1ccc(NC(=O)Cc2ccc(NC(=O)C3CCN(C(=O)C4CCCCC4)CC3)cc2)cc1)C1CCCC1	-4.2	0.0	3.3	-4.5	4.0
C=CCn1c(SCC(=O)O)nnc1-c1ccco1	-5.9	-1.0	-3.9	-0.6	.
CN(C)c1cccc(N(C)C)c1CNC(=O)NC(=O)c1c(F)cccc1F	0.5	28.0*	-1.6	-0.8	-0.4
COc1ccc(NC(C)C(=O)Nc2cccc(S(=O)(=O)N3CCOCC3)c2)cc1OC (configuration not stated)	-3.3	-1.3	5.3	0.7	-0.2
CCOC(=O)C1CCN(C(=O)CSc2ccccc2)CC1	6.2	2.5	6.4	-0.3	2.5
CC(C)N1CCC(N2CCN(Cc3cccc4nonc34)CC2CCO)CC1 (configuration not stated)	-2.0	78.7*	6.2	-12.6	-1.8
O=C(c1ccc(C(F)(F)F)cc1)N1CCC(=O)N(C(COCc2ccccc2)Cc2ccccc2)CC1 (configuration not stated)	-4.3	40.1*	-13.6	-1.7	2.5
O=C(COc1ccccc1F)NCc1nc2ccccc2[nH]1	10.7	22.5*	-0.1	2.0	1.4
Cc1ccccc1Cn1cc(COC(=O)N(C)Cc2ccccc2)nn1	6.0	0.8	-7.4	-2.0	.
COc1ccc([C@H]2C[C@@H](O)[C@H](n3cc(-c4ccc(F)cc4)nn3)CN2C(=O)C2CCCCC2)cc1	-1.3	-2.9	-5.2	3.3	2.3
COC(=O)c1ccc2nc(-c3cccc(Br)c3)c(Cc3cccc(Cl)c3)n2c1	5.6	13.1	1.7	-1.2	.
COC(=O)c1sc(-c2ccccc2)cc1NC(=O)C1CC1	0.6	-2.9	-2.3	-3.5	-8.9
O=S(=O)(c1ccc2nc(N3CCN(c4ccccc4)CC3)ccc2c1)N1CCCCC1	2.1	21.7*	-3.9	-3.7	1.1
COc1cc2[nH]c3c(Cl)ncnc3c2cc1OC	3.4	2.6	1.8	1.5	6.7
CCN(CC)S(=O)(=O)c1cc(C(=O)Nc2ccccc2[N+](=O)[O-])ccc1Cl	6.1	21.6*	0.3	0.1	-4.1
CC1OC(OC2C(Oc3c(-c4ccc(O)cc4)oc4cc(O)cc(O)c4c3=O)OC(COC3O[C@@H](C)[C@H](O)[C@@H](O)C3O)C(O)C2O)C(O)C(O)C1O (some centres not stated)	-5.3	2.6	0.4	-1.1	-3.9
Cn1cccc1/C=N/NC(=O)c1ccc[n+]([O-])c1	0.7	22.1*	12.0	2.1	-1.4
CCCCCCCCN1C(=O)[C@@H](CC(=O)NCCCN2CCCC2=O)C[C@@]2(C(=O)OC)C1=C[C@H](C(C)(C)C)O[C@@H]2C	-1.1	34.5*	-3.6	3.6	.
SMILES	MBD2 inh	UHRF1 MBD2 ctr	TDP2 inh	LEDGF integ inh	Rin1-Abl PPI inh
Fc1ccccc1-c1nnc2c3ccccc3nc(N3CCOCC3)n12	3.2	0.4	4.3	-0.7	5.7*
O=C(c1ccc2nc(-c3ccco3)c(-c3ccco3)nc2c1)N1CCN(c2ncccn2)CC1	4.0	11.9	11.3	34.0*	3.2
COc1ccc(N2CCN(C(=O)c3oc4ccccc4c3NC(=O)Cc3cccc(OC)c3)CC2)cc1	4.1	23.7*	4.2	3.8	0.1
CCc1noc(C)c1C(=O)NNC(=O)c1nn(CC)c(=O)c2ccccc12	2.7	-0.1	-5.8	1.1	1.3
COc1ccc(C2C(C(N)=O)=C(C)Nc3nc(CCCO)nn32)cc1OC (configuration not stated)	.	.	.	.	-2.5
CCCCC(Sc1nc(N)c(NC(=O)c2ccc(OCC)cc2)c(=O)[nH]1)C(=O)O (configuration not stated)	-4.4	1.5	8.3	-0.8	2.4
O=C(NC1CCCC1)C(c1cccnc1)N(Cc1ccccc1F)C(=O)c1csnn1 (configuration not stated)	1.5	-2.2	7.0	0.1	-1.2
CCNC(=S)N/N=C(\C)c1cccc(C(F)(F)F)c1	-5.9	36.2*	9.3	5.4	0.9
O=C(CCSc1ccccc1)Nc1ccccc1Br	12.5	25.5*	-1.8	2.4	-0.7
CC(NCCCSc1ccccc1)C(O)c1ccc(O)cc1 (configuration not stated)	1.9	0.4	5.9	-0.6	2.2
Cc1cc(NS(=O)(=O)c2ccc(NC(=O)CSc3nnc(-c4cccnc4)n3-c3ccccc3)cc2)nc(C)n1	1.8	-2.2	-5.7	2.6	.
N#CCCn1cc(C(=O)N2CCCCC2)c(-c2ccc([N+](=O)[O-])cc2)n1	0.2	1.1	-2.2	1.0	1.1
COc1ccc(-c2nc3cc(C)c(Br)c(C)n3c2Cc2ccsc2)cc1OC	1.5	1.2	9.7	-0.1	.
OC(CC#CCN1CCCC1)(c1ccccc1)c1ccccc1	-1.5	22.1*	-6.4	3.5	-3.2
CC1=[N+](C)c2c(ccc3cccnc23)C1(C)C	-5.9	1.7	37.8*	8.1	0.7
O=C(O)c1cccc2c1C(=O)c1ccccc1C2=O	0.6	1.8	7.1	-4.4	-2.0
CNC(=S)NNC(=O)c1ccccc1Br	-2.5	21.1*	-1.1	3.3	-1.6
Cc1ccccc1OCC(=O)N/N=C/c1ccc([N+](=O)[O-])o1	-1.6	1.8	-9.2	0.3	-0.8
CC12CCC(=O)N1C(C(=O)N1CCN(S(=O)(=O)c3ccccc3F)CC1)CS2 (configuration not stated)	0.7	0.9	0.3	-5.8	-4.8
O=C1CC2(CCN(C(=O)c3ccc(F)cc3)CC2)Oc2ccccc21	-2.6	1.9	-6.3	40.1*	-1.0
Cn1c(-c2ccc3c(c2)OCO3)cnc1NCc1ccccc1Cl	-7.3	47.7*	-1.4	-2.0	3.1
CNc1ccccc(C(=O)/C=C/c2ccccc2OC)c1=O	4.6	2.3	-13.9	-1.1	3.0
CCc1ccc(CN2CCC(C(=O)Nc3ccc(Oc4ccccc4)nc3)CC2)o1	-3.5	42.8*	-1.6	1.8	-4.2
CCCOc1cc(N)ccc1C(=O)OCCN(CC)CC	-3.3	-0.8	-5.2	-2.8	-0.8
O=c1c2ccccc2sn1-c1ccc(F)cc1	6.2	10.0	11.0	-0.5	3.6
N#CC1=C(S)N(c2ccccc2)C(c2ccc(-c3ccc(Cl)c(Cl)c3)o2)NC1=O (configuration not stated)	-3.4	-7.4	25.8*	6.2	-0.1

Bioassay records from PubChem BioAssay.
